From ChEMBL document CHEMBL6182834, “Dual EGFR and telomerase inhibitory potential of new triazole tethered Schiff bases endowed with apoptosis: design, synthesis, and biological assessments” (RSC Med Chem, 2025)

How the values were obtained:
[1] = tested on: MG-63; experiment: Antiproliferative activity against human MG-63 cells assessed as growth inhibition at 100 ug/mL incubated for 48 hrs by SRB assay relative to control; assay type: functional; conditions: read-out: GI
Summary of the method: (§1)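 SRB assay: cells seeded at 3×10^3/well, allowed 24 h to attach, then exposed to 100 µg/mL for 48 h, three wells per concentration, DMSO 1% v/v vehicle control. Cells fixed with 20% trichloroacetic acid and stained with 0.4% SRB, then OD read at 570 nm. Survival fraction taken as treated OD/control OD.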

[2] = Cytotoxicity against human oral epithelial cells (OEC) assessed as growth inhibition at 100 ug/mL incubated for 48 hrs by SRB assay relative to control; assay type: toxicity, cell-based, Oral epithelial cell; conditions: at 100 µg/mL, read-out: GI; summary of the method: as §1
[3] = tested on: A-375; experiment: Induction of apoptosis in human A-375 cells assessed as upregulation of caspase 8 expression by measuring fold change at 5.04 microg/ml incubated for 1 hrs by ELISA; assay type: functional; conditions: dose 5.04 µg/ml
Summary of the method: (§2)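 Sandwich ELISA with plate precoated with capture antibody for each of caspase-3, -8, -9, CDK2, CDK4 and CDK6. Samples and a 7-point standard incubated 1 h at 37 °C, then biotinylated antibody 1 h, avidin-HRP 30 min and TMB 10-20 min. Reaction stopped with sulphuric acid and read at 450 nm. Duplicate readings, zero standard subtracted, amounts taken from the standard curve.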

[4] = tested on: MCF7; experiment: Antiproliferative activity against human MCF7 cells assessed as growth inhibition at 100 ug/mL incubated for 48 hrs by SRB assay relative to control; assay type: functional; conditions: read-out: GI; summary of the method: as §1
[5] = target: Telomerase reverse transcriptase (Homo sapiens) (UniProt O14746); experiment: Inhibition of telomerase in human A-375 cells assessed as protein concentration incubated for 1 hrs by ELISA (reference value: 3.56 ng/ml); assay type: cell-based
Summary of the method: (§3)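 Human EGFR or telomerase measured by sandwich ELISA. Samples and standards incubated 90 min at 37 °C, then biotinylated detection antibody 1 h, avidin-HRP 30 min and substrate about 15 min, all at 37 °C. Reaction stopped and OD read at 450 nm. Concentration taken from the standard curve.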

[6] = tested on: A-375; experiment: Induction of apoptosis in human A-375 cells assessed as downregulation of CDK6 expression by measuring fold change at 5.04 microg/ml incubated for 1 hrs by ELISA; assay type: functional; conditions: dose 5.04 µg/ml; summary of the method: as §2
[7] = tested on: Huh-7; experiment: Antiproliferative activity against human Huh-7 cells assessed as growth inhibition at 100 ug/mL incubated for 48 hrs by SRB assay relative to control; assay type: functional; conditions: read-out: GI; summary of the method: as §1
[8] = tested on: A-375; experiment: Induction of apoptosis in human A-375 cells assessed as upregulation of caspase 3 expression by measuring fold change at 5.04 microg/ml incubated for 1 hrs by ELISA; assay type: functional; conditions: dose 5.04 µg/ml; summary of the method: as §2
[9] = Cytotoxicity against human HNO 97 cell line assessed as inhibition of cell growth incubated for 48 hrs by SRB assay; assay type: functional, cell-based; conditions: HNO 97, 48 h
Summary of the method: (§4)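 Cells plated at 3×10^3/well and left 24 h to attach. Treated at 12.5, 25, 50 and 62.5 µg/mL for 48 h, three wells per concentration, with DMSO (1% v/v) vehicle control. Fixed with 20% TCA, stained with 0.4% SRB, OD read at 570 nm. Survival fraction = treated OD/control OD. IC50 from sigmoidal dose-response curve fitting.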

[10] = tested on: HepG2; experiment: Antiproliferative activity against human HepG2 cells assessed as growth inhibition at 100 ug/mL incubated for 48 hrs by SRB assay relative to control; assay type: functional; conditions: read-out: GI; summary of the method: as §1
[11] = tested on: A-375; experiment: Induction of apoptosis in human A-375 cells assessed as downregulation of CDK4 expression by measuring fold change at 5.04 microg/ml incubated for 1 hrs by ELISA; assay type: functional; conditions: dose 5.04 µg/ml; summary of the method: as §2
[12] = tested on: A-375; experiment: Cell cycle arrest in human A-375 cells assessed as increase in accumulation of cells at G0/G1 phase at 3.1 microM incubated for 48 hrs by PI staining based flow cytometry analysis (reference value: 17.29 %)
[13] = target: Telomerase reverse transcriptase (Homo sapiens) (UniProt O14746); experiment: Inhibition of telomerase in human A-375 cells assessed as downregulation of telomerase concentration by measuring fold change incubated for 1 hrs by ELISA; assay type: cell-based; summary of the method: as §3
[14] = target: Epidermal growth factor receptor (Homo sapiens) (UniProt P00533); experiment: Inhibition of EGFR in human A-375 cells assessed as protein concentration incubated for 1 hrs by ELISA (reference value: 8.91 ng/ml); assay type: cell-based; summary of the method: as §3
[15] = tested on: HeLa; experiment: Antiproliferative activity against human HeLa cells assessed as growth inhibition at 100 ug/mL incubated for 48 hrs by SRB assay relative to control; assay type: functional; conditions: read-out: GI; summary of the method: as §1
[16] = target: Epidermal growth factor receptor (Homo sapiens) (UniProt P00533); experiment: Inhibition of EGFR in human A-375 cells assessed as downregulation of EGFR concentration by measuring fold change incubated for 1 hrs by ELISA; assay type: cell-based; summary of the method: as §3
[17] = tested on: A-375; experiment: Cytotoxicity against human A-375 cells assessed as inhibition of cell growth incubated for 48 hrs by SRB assay; assay type: functional, cell-based; conditions: A-375, 48 h; summary of the method: as §4
[18] = tested on: FaDu; experiment: Antiproliferative activity against human FaDu cells assessed as growth inhibition at 100 ug/mL incubated for 48 hrs by SRB assay relative to control; assay type: functional; conditions: read-out: GI; summary of the method: as §1
[19] = tested on: A-375; experiment: Induction of apoptosis in human A-375 cells assessed as downregulation of CDK2 expression by measuring fold change at 5.04 microg/ml incubated for 1 hrs by ELISA; assay type: functional; conditions: dose 5.04 µg/ml; summary of the method: as §2
[20] = tested on: MDA-MB-468; experiment: Antiproliferative activity against human MDA-MB-468 cells assessed as growth inhibition at 100 ug/mL incubated for 48 hrs by SRB assay relative to control; assay type: functional; conditions: read-out: GI; summary of the method: as §1
[21] = tested on: HCT-116; experiment: Cytotoxicity against human HCT-116 cells assessed as inhibition of cell growth incubated for 48 hrs by SRB assay; assay type: functional, cell-based; conditions: HCT-116, 48 h; summary of the method: as §4
[22] = tested on: HepG2; experiment: Cytotoxicity against human HepG2 cells assessed as inhibition of cell growth incubated for 48 hrs by SRB assay; assay type: functional, cell-based; conditions: HepG2, 48 h; summary of the method: as §4
[23] = tested on: A-375; experiment: Induction of apoptosis in human A-375 cells assessed as upregulation of caspase 9 expression by measuring fold change at 5.04 microg/ml incubated for 1 hrs by ELISA; assay type: functional; conditions: dose 5.04 µg/ml; summary of the method: as §2
[24] = tested on: Caco-2; experiment: Antiproliferative activity against human Caco-2 cells assessed as growth inhibition at 100 ug/mL incubated for 48 hrs by SRB assay relative to control; assay type: functional; conditions: read-out: GI; summary of the method: as §1
[25] = tested on: A-375; experiment: Antiproliferative activity against human A-375 cells assessed as growth inhibition at 100 ug/mL incubated for 48 hrs by SRB assay relative to control; assay type: functional; conditions: read-out: GI; summary of the method: as §1
[26] = Antiproliferative activity against human HNO 97 cell line assessed as growth inhibition at 100 ug/mL incubated for 48 hrs by SRB assay relative to control; assay type: functional; conditions: read-out: GI; summary of the method: as §1
[27] = Cytotoxicity against HSF cells assessed as growth inhibition at 100 ug/mL incubated for 48 hrs by SRB assay relative to control; assay type: toxicity, cell-based; conditions: human, at 100 µg/mL, read-out: GI; summary of the method: as §1
[28] = tested on: HCT-116; experiment: Antiproliferative activity against human HCT-116 cells assessed as growth inhibition at 100 ug/mL incubated for 48 hrs by SRB assay relative to control; assay type: functional; conditions: read-out: GI; summary of the method: as §1

Chain of Epidermal growth factor receptor (Homo sapiens) (P00533 whole entry): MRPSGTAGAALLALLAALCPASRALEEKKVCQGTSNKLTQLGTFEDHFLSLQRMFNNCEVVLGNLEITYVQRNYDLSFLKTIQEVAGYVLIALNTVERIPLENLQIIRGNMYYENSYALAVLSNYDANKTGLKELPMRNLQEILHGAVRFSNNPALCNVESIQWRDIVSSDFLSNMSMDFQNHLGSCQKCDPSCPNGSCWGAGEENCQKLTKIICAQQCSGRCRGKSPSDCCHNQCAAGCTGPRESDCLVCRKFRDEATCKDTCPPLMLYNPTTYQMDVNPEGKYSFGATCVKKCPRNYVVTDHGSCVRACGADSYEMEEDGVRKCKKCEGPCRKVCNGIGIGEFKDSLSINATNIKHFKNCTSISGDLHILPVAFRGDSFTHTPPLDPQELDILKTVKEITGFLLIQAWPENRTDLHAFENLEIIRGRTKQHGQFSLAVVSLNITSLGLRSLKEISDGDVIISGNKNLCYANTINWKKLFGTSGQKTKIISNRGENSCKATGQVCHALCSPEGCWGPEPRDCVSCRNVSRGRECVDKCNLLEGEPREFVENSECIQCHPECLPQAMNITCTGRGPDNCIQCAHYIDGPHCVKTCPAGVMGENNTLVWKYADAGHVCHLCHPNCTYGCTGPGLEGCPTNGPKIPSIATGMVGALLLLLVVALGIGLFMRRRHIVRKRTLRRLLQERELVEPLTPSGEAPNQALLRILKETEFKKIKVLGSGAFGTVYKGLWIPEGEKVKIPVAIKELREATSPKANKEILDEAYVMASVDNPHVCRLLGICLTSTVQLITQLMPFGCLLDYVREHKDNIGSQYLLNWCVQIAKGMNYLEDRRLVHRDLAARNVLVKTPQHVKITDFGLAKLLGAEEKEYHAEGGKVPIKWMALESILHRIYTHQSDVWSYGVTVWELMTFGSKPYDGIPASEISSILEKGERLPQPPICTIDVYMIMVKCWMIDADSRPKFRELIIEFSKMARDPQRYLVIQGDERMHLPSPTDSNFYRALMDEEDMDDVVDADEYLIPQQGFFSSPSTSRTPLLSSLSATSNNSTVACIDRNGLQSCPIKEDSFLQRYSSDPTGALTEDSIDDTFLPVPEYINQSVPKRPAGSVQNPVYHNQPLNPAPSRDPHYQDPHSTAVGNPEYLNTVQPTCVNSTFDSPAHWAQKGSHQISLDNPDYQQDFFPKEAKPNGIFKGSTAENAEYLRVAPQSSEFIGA
Chain of Telomerase reverse transcriptase (Homo sapiens) (O14746 whole entry): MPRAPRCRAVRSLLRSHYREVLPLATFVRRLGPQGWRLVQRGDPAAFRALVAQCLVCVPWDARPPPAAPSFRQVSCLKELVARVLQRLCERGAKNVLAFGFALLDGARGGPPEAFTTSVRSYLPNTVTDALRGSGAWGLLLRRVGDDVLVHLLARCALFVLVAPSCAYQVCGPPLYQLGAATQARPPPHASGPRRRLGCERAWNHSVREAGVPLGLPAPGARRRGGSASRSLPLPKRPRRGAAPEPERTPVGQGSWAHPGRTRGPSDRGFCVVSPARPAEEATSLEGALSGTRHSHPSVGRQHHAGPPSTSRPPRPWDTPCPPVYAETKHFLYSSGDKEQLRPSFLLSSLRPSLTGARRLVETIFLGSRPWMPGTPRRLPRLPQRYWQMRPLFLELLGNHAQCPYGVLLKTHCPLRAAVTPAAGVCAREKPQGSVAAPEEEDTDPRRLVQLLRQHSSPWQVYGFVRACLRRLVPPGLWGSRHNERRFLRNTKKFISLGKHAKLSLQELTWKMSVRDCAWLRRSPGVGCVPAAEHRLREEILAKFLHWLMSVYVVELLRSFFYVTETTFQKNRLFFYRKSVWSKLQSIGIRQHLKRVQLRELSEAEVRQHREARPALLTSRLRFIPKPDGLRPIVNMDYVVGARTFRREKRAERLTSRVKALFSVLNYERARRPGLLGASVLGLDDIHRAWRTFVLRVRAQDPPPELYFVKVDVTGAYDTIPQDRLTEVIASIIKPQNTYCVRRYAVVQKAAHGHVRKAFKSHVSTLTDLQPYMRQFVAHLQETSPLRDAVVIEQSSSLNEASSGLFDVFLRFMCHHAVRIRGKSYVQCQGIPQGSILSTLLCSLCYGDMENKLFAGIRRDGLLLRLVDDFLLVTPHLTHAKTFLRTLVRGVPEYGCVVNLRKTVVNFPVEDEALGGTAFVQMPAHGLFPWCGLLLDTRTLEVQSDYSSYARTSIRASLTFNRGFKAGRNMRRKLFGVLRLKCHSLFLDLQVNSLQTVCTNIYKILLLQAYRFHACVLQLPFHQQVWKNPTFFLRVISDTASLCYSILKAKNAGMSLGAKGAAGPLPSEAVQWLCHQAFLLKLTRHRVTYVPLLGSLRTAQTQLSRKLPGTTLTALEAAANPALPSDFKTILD

With `COc1cccc(/C=N/NC(=O)c2nnn(-c3ccc(Cl)cc3)c2C)c1OC` the inhibition of growth at 100 µg/mL [1] was 65%, the inhibition at 48 h, 100 ug/mL [2] was 37% and the “fold change (FC)” value [3] was 1.55. For the same compound, the inhibition of growth at 100 µg/mL [4] was 70%, the Activity [5] was 1.31 ng/mL and the “fold change (FC)” value [6] was 9.15. For the same compound, the inhibition of growth at 100 µg/mL [7] was 62%, the “fold change (FC)” value [8] was 1.35 and the IC50 [9] was 13.3 µM. For the same compound, the inhibition of growth at 100 µg/mL [10] was 80%, the “fold change (FC)” value [11] was 2.01 and the Activity [12] was 78.39%. The fold change (FC) [13] was 2.72, the Activity [14] was 3.45 ng/mL and the inhibition of growth at 100 µg/mL [15] was 63%. The fold change (FC) [16] was 2.58, the IC50 [17] was 12.6 µM and the inhibition of growth at 100 µg/mL [18] was 76%. The “fold change (FC)” value [19] was 2.91, the inhibition of growth at 100 µg/mL [20] was 69% and the IC50 [21] was 13.3 µM. For the same compound, the IC50 [22] was 31.2 µM, the “fold change (FC)” value [23] was 1.51 and the inhibition of growth at 100 µg/mL [24] was 55%. It also gave an inhibition of growth at 100 µg/mL [25] of 85%, an inhibition of growth at 100 µg/mL [26] of 72% and an inhibition at 48 h, 100 ug/mL [27] of 25%. For the same compound, the inhibition of growth at 100 µg/mL [28] was 82%.
